In ChEMBL document CHEMBL3045766, “Potent nematicidal activity of phthalaldehyde, salicylaldehyde, and cinnamic aldehyde against Meloidogyne incognita” (J Agric Food Chem, 2013):
Values after ≈ are worked out from the molar mass of the structure shown. Active and inactive are the calls of the source. The rule behind the calls is not given here.

How the values were obtained:
Meloidogyne incognita [1] = assay: Nematicidal activity against second-stage juveniles of Meloidogyne incognita (root-knot nematode) after 1 hr by inverted microscopic analysis; assay type: functional
Summary of the method: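 J2 motility assay: methanol stocks diluted in water/Tween, mixed 1:1 with 25 J2 per well (methanol ≤1% final), kept covered in dark at 28 °C; paralysis scored at 1 h over a concentration range to give EC100. Water and water/Tween 0.2% controls; five replicates, repeated twice.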

Meloidogyne incognita [2] = assay: Nematicidal activity against second-stage juveniles of Meloidogyne incognita (root-knot nematode) after 1 day by inverted microscopic analysis; assay type: functional, organism-based; settings: 24 h
Summary of the method: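 Stocks in methanol, diluted with water/Tween; double-strength solutions mixed 1:1 with 25 J2 per well (methanol ≤1% final), covered, dark, 28 °C, 1 day. Controls: water and water/Tween 0.2%. Paralysis corrected for water-control mortality; five replicates, experiment run twice; EC50 from log-logistic nonlinear regression.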

Meloidogyne incognita [3] = assay: Nematicidal activity against second-stage juveniles of Meloidogyne incognita (root-knot nematode) assessed as microscopic fracture on cuticle at […] by scanning electron microscopic analysis; assay type: functional, organism-based
Summary of the method: (§1)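 J2 juveniles were exposed to the aldehyde, with untreated J2 as negative controls. They were postfixed in 1% osmium tetroxide in 0.1 M cacodylate buffer for 1 h, washed in distilled water, and frozen in slush nitrogen. They were then freeze-dried under vacuum overnight (−70 °C rising to room temperature), sputter-coated with 10 nm gold and imaged by secondary-electron SEM at 15 kV.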

Meloidogyne incognita [4] = assay: Nematicidal activity against second-stage juveniles of Meloidogyne incognita (root-knot nematode) assessed as macroscopic fracture on cuticle at […] by scanning electron microscopic analysis; assay type: functional, organism-based; summary of the method: as §1
Meloidogyne incognita [5] = assay: Nematicidal activity against second-stage juveniles of Meloidogyne incognita (root-knot nematode) assessed as smooth/stretched cuticle at […] by scanning electron microscopic analysis; assay type: functional, organism-based; summary of the method: as §1
[6] = molecular target: T1, Collagen (Meloidogyne javanica) (UniProt O01945); assay: Covalent binding to Meloidogyne javanica (root-knot nematode) collagen 3 assessed as compound-protein adduct formation at 1 mM by HPLC-ESI-MS analysis
T1 sequence (whole entry): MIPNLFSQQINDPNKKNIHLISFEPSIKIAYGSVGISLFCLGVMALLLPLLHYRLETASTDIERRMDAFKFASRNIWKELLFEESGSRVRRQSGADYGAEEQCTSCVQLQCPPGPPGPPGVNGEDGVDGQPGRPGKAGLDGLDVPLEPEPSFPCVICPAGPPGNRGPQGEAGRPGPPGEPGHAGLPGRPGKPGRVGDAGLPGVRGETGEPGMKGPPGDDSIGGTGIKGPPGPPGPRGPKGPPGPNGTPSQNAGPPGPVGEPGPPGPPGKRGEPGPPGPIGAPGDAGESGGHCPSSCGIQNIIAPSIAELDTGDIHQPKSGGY
Summary of the method: (§2)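 Aldehyde (final 1, 5 or 15 mM) incubated with probe peptide (0.5 mM) in 100 mM Tris-HCl pH 7.4, 25 °C, dark, 24 h, duplicate; stopped with TFA (0.1% final). Diluted in 0.1% TFA, analysed by HPLC-ESI-MS (C18, TFA water/acetonitrile gradient). Adducts quantified label-free as relative XIC peak area of each derivative versus sum of all derivatives; peptide-only control.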

[7] = molecular target: T1, Collagen (Meloidogyne javanica); assay: Covalent binding to Meloidogyne javanica (root-knot nematode) collagen 3 assessed as compound-protein adduct formation at 5 mM by HPLC-ESI-MS analysis; summary of the method: as §2
[8] = molecular target: T1, Collagen (Meloidogyne javanica); assay: Covalent binding to Meloidogyne javanica (root-knot nematode) collagen 3 assessed as compound-protein adduct formation at 15 mM by HPLC-ESI-MS analysis; summary of the method: as §2

SMILES | EC100 (Meloidogyne incognita [1]) [mg/L] | EC50 (Meloidogyne incognita [2]) [µg/mL] | further results
CCc1ccc(O)c(C=O)c1 | >100 | 53 (≈ 353 µM) | –
CCCCCCCCCCCCCCCc1ccc(C=O)c(O)c1 | >1000 | > 1000 | –
CCCCC/C=C/C=C/C=O | >20 | 12 (≈ 78.8 µM) | Activity (Meloidogyne incognita [3]): inactive; Activity (Meloidogyne incognita [4]): Active; Activity (Meloidogyne incognita [5]): Active
COc1ccccc1C=O [2-METHOXYBENZALDEHYDE] | >1000 | > 1000 | Activity [6]: 74%; Activity [7]: 77%
O=Cc1ccc2ccccc2c1 [2-NAPHTHALDEHYDE] | >75 | 13 (≈ 83.2 µM) | –
O=Cc1ccccc1[N+](=O)[O-] [2-NITROBENZALDEHYDE] | >200 | 120 (≈ 794 µM) | –
COc1ccc(C=O)cc1OC [3,4-DIMETHOXYBENZALDEHYDE] | >1000 | > 1000 | Activity [6]: 65%; Activity [7]: 70%
CC(=O)c1ccc2c(c1)OCO2 [3,4-METHYLENDIOXY ACETOPHENONE] | >500 | > 500 | –
O=Cc1cccc(C(=O)O)c1 [3-FORMYLBENZOIC ACID] | >1000 | > 1000 | –
O=Cc1cccc(O)c1 [3-HYDROXYBENZALDEHYDE] | >250 | 31 (≈ 254 µM) | –
O=Cc1ccc(O)cc1 [4-HYDROXYBENZALDEHYDE] | 500 | 75 (≈ 614 µM) | –
O=Cc1ccccc1 [BENZALDEHYDE] | >100 | > 250 | Activity [8]: 6%; Activity [6]: 0%; Activity [7]: 0%
Oc1ccccc1O [CATECHOL] | >500 | > 500 | –
O=C(O)/C=C/c1ccccc1 [CINNAMIC ACID] | >250 | > 250 | –
O=C/C=C\c1ccccc1 [CINNAMIC ALDEHYDE] | >250 | 12 (≈ 90.8 µM) | –
CC(C)=CCC/C(C)=C/C=O [CITRAL] | >250 | 72 (≈ 473 µM) | –
CCOP(=O)(SC(C)CC)N1CCSC1=O (configuration not stated) [FOSTHIAZATE] | 3 | – | –
O=Cc1ccco1 [FURFURAL] | 11 | 8 (≈ 83.3 µM) | –
O=Cc1ccccc1O[C@@H]1O[C@H](CO)[C@@H](O)[C@H](O)[C@H]1O [HELICIN] | >250 | > 250 | –
O=Cc1cccc(C=O)c1 [ISOPHTHALIC DICARBOXALDEHYDE] | >100 | 15 (≈ 112 µM) | Activity [8]: 0%; Activity [6]: 1%; Activity [7]: 0%
c1ccc([C@H]2CN3CCSC3=N2)cc1 [LEVAMISOLE] | >20 | 4 (≈ 19.6 µM) | –
COC(=O)c1ccccc1O [METHYL SALICYLATE] | >1000 | > 1000 | –
O=Cc1ccccc1C=O [ORTHO-PHTHALALDEHYDE] | >50 | 11 (≈ 82 µM) | –
C[C@@H]1O[C@@H](O[C@H]2C[C@@H](O)[C@]3(CO)[C@H]4[C@H](O)C[C@]5(C)[C@@H](C6=CC(=O)OC6)CC[C@]5(O)[C@@H]4CC[C@]3(O)C2)[C@H](O)[C@H](O)[C@H]1O [OUABAIN] | >1000 | > 1000 | –
O=CCc1ccccc1 [PHENYLACETALDEHYDE] | 1000 | 167 (≈ 1390 µM) | –
O=Cc1ccc2c(c1)OCO2 [PIPERONAL] | >100 | 44 (≈ 293 µM) | Activity [6]: 5%; Activity [7]: 30%
O=Cc1ccc(O)c(O)c1 [PROTOCATECHUALDEHYDE] | >1000 | > 1000 | Activity [8]: 73%; Activity [6]: 72%; Activity [7]: 89%
Cn1c2cccc(=O)c-2nc2ccccc21 [PYOCYANIN] | >250 | 72 (≈ 342 µM) | –
O=Cc1ccccc1O [SALICYLADEHYDE] | >25 | 11 (≈ 90.1 µM) | Activity (Meloidogyne incognita [3]): inactive; Activity (Meloidogyne incognita [4]): Active; Activity (Meloidogyne incognita [5]): Active; Activity [6]: 61%; Activity [7]: 57%
COc1cc(C=O)ccc1O [VANILLIN] | >1000 | > 1000 | –
